Active and inactive are the calls of the source. The rule behind the calls is not given here.
Assays:
Cathepsin B (Bos taurus) = Cathepsin B (Bos taurus) (UniProt P07688); experiment: Evaluated for second-order rate constants for the inactivation of mammalian lysosomal cathepsin B.
[1] = molecular target: Procathepsin L (Homo sapiens) (UniProt P07711); experiment: Evaluated for second-order rate constants for the inactivation of mammalian lysosomal cathepsin L.
Papain (Carica papaya) [2] = molecular target: T1, Papain (Carica papaya) (UniProt P00784); experiment: Second-order rate constants for the inactivation of papain (vacuolar plant enzyme)
T1 sequence (whole entry): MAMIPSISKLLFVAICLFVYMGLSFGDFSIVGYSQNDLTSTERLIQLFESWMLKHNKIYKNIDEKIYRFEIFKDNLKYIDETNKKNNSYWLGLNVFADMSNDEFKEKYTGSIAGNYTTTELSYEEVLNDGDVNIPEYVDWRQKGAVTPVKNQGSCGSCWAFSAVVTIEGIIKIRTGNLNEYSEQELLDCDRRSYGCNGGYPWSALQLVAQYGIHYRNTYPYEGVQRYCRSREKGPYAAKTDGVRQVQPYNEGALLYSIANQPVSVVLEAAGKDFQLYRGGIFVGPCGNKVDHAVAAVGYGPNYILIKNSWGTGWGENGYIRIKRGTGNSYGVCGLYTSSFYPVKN
In short: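 Papain with L-BAPA (405 nm) in 50 mM phosphate pH 6.5, 5 mM EDTA, 5 mM cysteine, or with Z-Phe-Arg-AMC in phosphate pH 6.5 with DTT, EDTA, Brij 35; 25 °C. kobs at 3–7 inhibitor concentrations, continuous or dilution assay; k2nd = ki/Ki, or from linear kobs vs [I] when unsaturated; substrate-corrected (Km 2.5 mM L-BAPA, 0.09 mM Z-Phe-Arg-AMC).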

Papain (Carica papaya) [3] = molecular target: T1, Papain (Carica papaya); experiment: Second-order rate constants for the inactivation of papain at pH 6.5(vascular plant enzyme)
In short: (§1)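 Papain (0.5 mg mL-1) with 1.4–1.5 mM L-BAPA, read at 405 nm, 25 °C. Buffers: 50 mM citrate for pH 4–6, phosphate for pH 6–8, borate for pH 8–9. kobs came from continuous or dilution assays at 3–7 inhibitor concentrations. k_i/K_i came from a hyperbolic or linear fit, corrected to zero substrate (Km 2.5 mM).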

Papain (Carica papaya) [4] = molecular target: T1, Papain (Carica papaya); experiment: Second-order rate constants for the inactivation of papain at pH 4 (vascular plant enzyme); in short: as §1
Pro-cathepsin H = molecular target: T2, Pro-cathepsin H (Homo sapiens, UniProt P09668); experiment: Inhibition constant for the non time dependent inhibition of cathepsin H
T2 sequence (P09668 whole entry): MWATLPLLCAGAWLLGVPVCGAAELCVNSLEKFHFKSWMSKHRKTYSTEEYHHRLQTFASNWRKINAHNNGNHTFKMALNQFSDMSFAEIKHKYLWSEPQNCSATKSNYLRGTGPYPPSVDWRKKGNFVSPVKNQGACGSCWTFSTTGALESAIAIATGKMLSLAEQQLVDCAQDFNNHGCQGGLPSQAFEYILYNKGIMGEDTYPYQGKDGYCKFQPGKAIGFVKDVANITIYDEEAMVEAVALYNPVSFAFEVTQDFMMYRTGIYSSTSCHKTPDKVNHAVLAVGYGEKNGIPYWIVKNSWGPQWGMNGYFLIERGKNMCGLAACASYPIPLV

Papain (Carica papaya) [5] = molecular target: T1, Papain (Carica papaya); experiment: Second-order rate constants for the inactivation of papain at pH 8(vascular plant enzyme); in short: as §1
Papain (Carica papaya) [6] = molecular target: T1, Papain (Carica papaya); experiment: Second-order rate constants for the inactivation of papain (vascular plant enzyme); no inhibition
[7] = molecular target: T3, Calpain-2 catalytic subunit (Sus scrofa, UniProt P43367); experiment: Inhibition constant for the non time dependent inhibition of Calpain 2
T3 sequence (P43367 whole entry): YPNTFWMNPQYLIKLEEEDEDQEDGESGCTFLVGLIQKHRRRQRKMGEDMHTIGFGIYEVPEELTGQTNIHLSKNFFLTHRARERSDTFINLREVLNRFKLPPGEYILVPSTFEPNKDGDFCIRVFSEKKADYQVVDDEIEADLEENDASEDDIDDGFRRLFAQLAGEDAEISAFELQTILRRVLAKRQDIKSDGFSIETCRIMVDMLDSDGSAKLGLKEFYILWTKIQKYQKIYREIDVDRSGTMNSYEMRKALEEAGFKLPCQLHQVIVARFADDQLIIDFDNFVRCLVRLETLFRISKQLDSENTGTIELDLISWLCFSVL
In short: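 Calpain I or II with Suc-Leu-Tyr-AMC in 50 mM Tris pH 7.5, 5 mM CaCl2, 2.5 mM EDTA, 2.5 mM DTT. Enzyme preincubated in buffer 30 min, assayed at 25 °C, fluorescence 460 nm (excitation 380 nm). Ki from Dixon plots, corrected to zero substrate with Km 0.4 mM (calpain I) or 0.22 mM (calpain II).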

Chain of Procathepsin L (Homo sapiens) (P07711 114-333 limits assumed): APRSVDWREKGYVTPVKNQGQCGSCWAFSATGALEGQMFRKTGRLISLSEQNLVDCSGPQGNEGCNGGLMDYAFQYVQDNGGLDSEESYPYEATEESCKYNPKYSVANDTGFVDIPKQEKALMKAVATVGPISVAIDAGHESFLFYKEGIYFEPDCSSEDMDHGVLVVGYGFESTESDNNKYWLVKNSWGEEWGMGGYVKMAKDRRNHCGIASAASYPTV

Compound	ki/Ki (Cathepsin B (Bos taurus))	ki/Ki [1]	ki/Ki (Papain (Carica papaya) [2])	also measured
CCOC(=O)C1C(C(=O)OCc2ccccc2)N1C(=O)[C@H](C)NC(=O)[C@H](Cc1ccccc1)NC(=O)OC(C)(C)C (some centres undefined)	7.38 M⁻¹ s⁻¹	4.68 M⁻¹ s⁻¹	20.5 M⁻¹ s⁻¹	
CCOC(=O)C1C(C(=O)OCC)N1C(=O)[C@H](CC(C)C)NC(=O)OCC1c2ccccc2-c2ccccc21 (some centres undefined)		1.65 M⁻¹ s⁻¹	1.08 M⁻¹ s⁻¹	
CCOC(=O)C1C(C(=O)O)N1C(=O)[C@H](Cc1ccccc1)NC(=O)OC(C)(C)C (some centres undefined)	20.5 M⁻¹ s⁻¹	3.13 M⁻¹ s⁻¹	8.42 M⁻¹ s⁻¹	
CCOC(=O)[C@@H]1[C@@H](C(=O)OCC)N1C(=O)[C@H](C)NC(=O)[C@@H](Cc1ccccc1)NC(=O)OC(C)(C)C	7.58 M⁻¹ s⁻¹	7.82 M⁻¹ s⁻¹	22.8 M⁻¹ s⁻¹	
CCOC(=O)C1NC1C(=O)N[C@@H](CC(C)C)C(=O)OCc1ccccc1 (some centres undefined)	0.683 M⁻¹ s⁻¹	52.2 M⁻¹ s⁻¹	3.57 M⁻¹ s⁻¹	ki/Ki (Papain (Carica papaya) [3]): 2.8 M⁻¹ s⁻¹; ki/Ki (Papain (Carica papaya) [4]): 13.1 M⁻¹ s⁻¹; Ki (Pro-cathepsin H): 260 µM; ki/Ki (Papain (Carica papaya) [5]): 0.4 M⁻¹ s⁻¹
CCOC(=O)[C@@H]1[C@@H](C(=O)N[C@@H](CC(C)C)C(=O)OCc2ccccc2)N1C(=O)[C@H](Cc1ccccc1)NC(=O)OC(C)(C)C	2.03 M⁻¹ s⁻¹	3.65 M⁻¹ s⁻¹	2.85 M⁻¹ s⁻¹	Ki (Pro-cathepsin H): 93 µM
CCOC(=O)[C@@H]1[C@@H](C(=O)OCC)N1C(=O)[C@H](C)NC(=O)[C@H](Cc1ccccc1)NC(=O)CNC(=O)OCc1ccccc1	7.02 M⁻¹ s⁻¹	5.25 M⁻¹ s⁻¹	8.72 M⁻¹ s⁻¹	
CC[C@H](C)C(NC(=O)[C@@H]1N[C@H]1C(=O)NCC(C)C)C(=O)N1CCCC1C(=O)O (single isomer, unassigned)	13 M⁻¹ s⁻¹	50 M⁻¹ s⁻¹		ki/Ki (Papain (Carica papaya) [6]): inactive
CCOC(=O)[C@H]1N[C@@H]1C(=O)N[C@@H](CC(C)C)C(=O)N1CCC[C@H]1C(=O)OCc1ccccc1	6.75 M⁻¹ s⁻¹	35.7 M⁻¹ s⁻¹	3.78 M⁻¹ s⁻¹	
CC(C)CCNC(=O)[C@H](CC(C)C)NC(=O)[C@H]1N[C@@H]1C(=O)O			0.167 M⁻¹ s⁻¹	
CCOC(=O)[C@@H]1[C@@H](C(=O)OCC)N1C(=O)[C@H](Cc1ccccc1)NC(=O)[C@H](C)NC(=O)OCc1ccccc1	2.08 M⁻¹ s⁻¹	0.483 M⁻¹ s⁻¹	2.95 M⁻¹ s⁻¹	
CCOC(=O)C1NC1C(=O)OCC (centres undefined)				ki/Ki (Papain (Carica papaya) [4]): 1.02 M⁻¹ s⁻¹
CCOC(=O)C1NC1C(=O)N[C@@H](CC(C)C)C(=O)NCCC(C)C (some centres undefined)			3 M⁻¹ s⁻¹	
CCOC(=O)[C@@H]1[C@@H](C(=O)OCC)N1C(=O)[C@H](C)NC(=O)OC(C)(C)C			0.717 M⁻¹ s⁻¹	
CCOC(=O)[C@@H]1[C@@H](C(=O)OCC)N1C(=O)CNC(=O)CNC(=O)OCc1ccccc1	6.48 M⁻¹ s⁻¹	5.28 M⁻¹ s⁻¹	4.95 M⁻¹ s⁻¹	
CCOC(=O)C1C(C(=O)OCc2ccccc2)N1C(=O)CNC(=O)[C@H](CC(C)C)NC(=O)OC(C)(C)C (some centres undefined)	4 M⁻¹ s⁻¹	53.9 M⁻¹ s⁻¹	2.48 M⁻¹ s⁻¹	
CCOC(=O)[C@@H]1N[C@H]1C(=O)N[C@@H](CC(C)C)C(=O)O			1.05 M⁻¹ s⁻¹	
CCOC(=O)[C@@H]1[C@@H](C(=O)N[C@@H](CC(C)C)C(=O)N2CCCC2C(=O)OCc2ccccc2)N1C(=O)[C@H](Cc1ccccc1)NC(=O)OC(C)(C)C (some centres undefined)	7.5 M⁻¹ s⁻¹		5.35 M⁻¹ s⁻¹	
CCOC(=O)C1NC1C(=O)N[C@H](CC(C)C)C(=O)NCCC(C)C (some centres undefined)			55 M⁻¹ s⁻¹	
CCOC(=O)[C@H]1[C@H](C(=O)OCC)N1C(=O)C(Cc1ccccc1)NC(=O)OC(C)(C)C (single isomer, unassigned)	0.3 M⁻¹ s⁻¹	0.267 M⁻¹ s⁻¹	0.7 M⁻¹ s⁻¹	
CCOC(=O)C1C(C(=O)OCc2ccccc2)N1C(=O)[C@H](Cc1ccccc1)NC(=O)OC(C)(C)C (some centres undefined)			1.27 M⁻¹ s⁻¹	
CCOC(=O)[C@H]1[C@H](C(=O)N[C@@H](CC(C)C)C(=O)OCc2ccccc2)N1C(=O)[C@H](Cc1ccccc1)NC(=O)OC(C)(C)C	4.28 M⁻¹ s⁻¹	5.23 M⁻¹ s⁻¹	3.75 M⁻¹ s⁻¹	Ki [7]: 42 µM; Ki (Pro-cathepsin H): 137 µM
CCOC(=O)[C@H]1[C@H](C(=O)N[C@@H](CC(C)C)C(=O)N2CCCC2C(=O)OCc2ccccc2)N1C(=O)[C@H](Cc1ccccc1)NC(=O)OC(C)(C)C (some centres undefined)	32.3 M⁻¹ s⁻¹	98.3 M⁻¹ s⁻¹	12.8 M⁻¹ s⁻¹	
CC(C)CCNC(=O)C(CC(C)C)NC(=O)[C@@H]1N[C@H]1C(=O)O (single isomer, unassigned)			0.167 M⁻¹ s⁻¹	
CCOC(=O)[C@H]1[C@H](C(=O)OCC)N1C(=O)[C@H](Cc1ccccc1)NC(=O)C(C)NC(=O)OCc1ccccc1 (single isomer, unassigned)	0.367 M⁻¹ s⁻¹	0.55 M⁻¹ s⁻¹	0.35 M⁻¹ s⁻¹	

From ChEMBL document CHEMBL1132578, “New peptidic cysteine protease inhibitors derived from the electrophilic alpha-amino acid aziridine-2,3-dicarboxylic acid” (J Med Chem, 1999)
